From ChEMBL document CHEMBL1125774, “3-Methyl-2H-1-benzopyran potassium channel activators” (J Med Chem, 1991)

Tests used:
Type in all cases: functional
Oryctolagus cuniculus [1] = species on record: Oryctolagus cuniculus; experiment: Drug concentration required to induce half maximal hyperpolarization in rabbit main pulmonary arteries
Outline: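 Rabbit main pulmonary artery strips, 60 min equilibration, predepolarized with 1 µM noradrenaline. Membrane potential recorded intracellularly with glass microelectrodes in at least four cells per concentration while compound concentration was raised by bath exchange. EC50 is the concentration giving half-maximal hyperpolarization, taken from concentration/response curves.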

Oryctolagus cuniculus [2] = species on record: Oryctolagus cuniculus; experiment: Relaxing effect by measuring inhibition of noradrenaline-induced contractions in rabbit main pulmonary arteries
Outline: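 Rabbit pulmonary artery rings 5 mm wide, resting tension 2 g, equilibrated 60–90 min, isometric force recording. Rings contracted with 0.7-1 µM noradrenaline (about 80% of maximal response). Once force was stable, compound added cumulatively in 0.5 log increments. IC50 (50% inhibition) determined graphically for each experiment and reported as geometric mean with 95% confidence limits.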

Oryctolagus cuniculus [3] = species on record: Oryctolagus cuniculus; experiment: Compound measured for hyperpolarization of smooth muscle cells of the rabbit main pulmonary artery at concentration 1 uM.
Outline: (§1)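 Rabbit main pulmonary artery strips; intracellular glass microelectrode recording of smooth muscle membrane potential after 60 min equilibration. Baseline taken as potential reached with 1 µM noradrenaline. Bath medium exchanged for solutions of increasing compound concentration. At least four cells measured per concentration. Value is hyperpolarization (ΔmV) at the stated concentration, averaged over two preparations.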

Sus scrofa = species on record: Sus scrofa; experiment: Relaxing effect determined by measuring inhibition of acetylcholine-induced contractions in pig coronary arteries.
Outline: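 Pig coronary artery rings from slaughterhouse hearts, resting tension 2 g, isometric force recording. Control acetylcholine contraction repeated every 45 min for three or four cycles, with the last cycle as predrug value. Rising compound concentrations added 30 min before agonist; a solvent ring served as time control.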

Oryctolagus cuniculus [4] = species on record: Oryctolagus cuniculus; experiment: Compound measured for hyperpolarization of smooth muscle cells of the rabbit main pulmonary artery at concentration 0.1 uM.; outline: as §1
Oryctolagus cuniculus [5] = species on record: Oryctolagus cuniculus; experiment: Compound measured for hyperpolarization of smooth muscle cells of the rabbit main pulmonary artery at concentration 100 uM.; outline: as §1
Oryctolagus cuniculus [6] = species on record: Oryctolagus cuniculus; experiment: Compound measured for hyperpolarization of smooth muscle cells of the rabbit main pulmonary artery at concentration 4 uM.; details: in the assay text read “10 uM” for “4 uM”; outline: as §1
Oryctolagus cuniculus [7] = species on record: Oryctolagus cuniculus; experiment: Compound measured for hyperpolarization of smooth muscle cells of the rabbit main pulmonary artery at concentration 10 uM.; outline: as §1
Oryctolagus cuniculus [8] = species on record: Oryctolagus cuniculus; experiment: Compound measured for hyperpolarization of smooth muscle cells of the rabbit main pulmonary artery at concentration 3 uM.; outline: as §1

| Compound | IC50 (Sus scrofa) [nM] | Delta mV (Oryctolagus cuniculus [5]) | further results |
| --- | --- | --- | --- |
| CC1(C)Oc2ccc(C#N)cc2[C@@H](n2ccccc2=O)[C@@H]1O |  |  | EC50 (Oryctolagus cuniculus [1]): 105 nM; IC50 (Oryctolagus cuniculus [2]): 174 nM; Delta mV (Oryctolagus cuniculus [3]): 34 |
| CCn1nc(O[C@@H]2c3cc(C#N)ccc3OC(C)(C)[C@@]2(C)O)ccc1=O | 7 |  | Delta mV (Oryctolagus cuniculus [4]): 22 |
| CC1(C)Oc2ccc([N+](=O)[O-])cc2[C@@H](Oc2ccc(=O)[nH]n2)[C@]1(C)O | 20 |  | Delta mV (Oryctolagus cuniculus [4]): 24 |
| CC1(C)Oc2ccc(C#N)cc2[C@H](Oc2ccc(=O)[nH]n2)[C@@]1(C)O |  | 20 |  |
| CC1(C)Oc2ccc(C#N)cc2[C@@H](n2nc(N)ccc2=O)[C@]1(C)O | 40000 | 13 |  |
| Cn1nc(O[C@@H]2c3cc(C#N)ccc3OC(C)(C)[C@H]2O)ccc1=O | 50 |  | EC50 (Oryctolagus cuniculus [1]): 11 nM; IC50 (Oryctolagus cuniculus [2]): 26 nM; Delta mV (Oryctolagus cuniculus [4]): 29 |
| CC1(C)Oc2ccc(C#N)cc2[C@@H](OC2=CC(=O)CC2)[C@]1(C)O | 20 |  | Delta mV (Oryctolagus cuniculus [3]): 25 |
| CC1(C)Oc2ccc(C#N)cc2[C@@H](Oc2ccc(=O)[nH]n2)[C@@]1(O)Cc1ccccc1 | > 100000 | 6 |  |
| C[C@]1(O)[C@H](Oc2ccc(=O)[nH]n2)c2cc(C#N)ccc2OC12CCCCC2 | 80000 | 26 |  |
| CC1=C(n2ccccc2=O)c2cc(C#N)ccc2OC1(C)C | 5000 | 29 |  |
| CC1(C)Oc2ccc(C#N)cc2[C@@H](Oc2ccc(=O)[nH]n2)[C@]1(C)O | 6 |  | EC50 (Oryctolagus cuniculus [1]): 3 nM; IC50 (Oryctolagus cuniculus [2]): 2 nM; Delta mV (Oryctolagus cuniculus [4]): 29 |
| CC1(C)Oc2ccc(C#N)cc2[C@]2(n3ccccc3=O)O[C@]12C | > 100000 | 10 |  |
| CC1(C)Oc2ccc(C#N)cc2[C@@H](N2CCCC2=O)[C@]1(C)O | 4000 |  | Delta mV (Oryctolagus cuniculus [6]): 23 |
| CC1(C)Oc2ccc(C#N)cc2[C@@H](Oc2ccnc(O)c2)[C@]1(C)O | 4 |  | Delta mV (Oryctolagus cuniculus [4]): 35 |
| CC1(C)Oc2ccc([N+](=O)[O-])cc2[C@@H](n2ccccc2=O)[C@]1(C)O | 20000 |  | Delta mV (Oryctolagus cuniculus [7]): 22 |
| CC1=C(N2CCCC2=O)c2cc(C#N)ccc2OC1(C)C | > 100000 | 29 |  |
| Cn1nc(N[C@@H]2c3cc(C#N)ccc3OC(C)(C)[C@@]2(C)O)ccc1=O | 20 |  | Delta mV (Oryctolagus cuniculus [4]): 34 |
| CC1(C)Oc2ccc(C#N)cc2[C@@H](Nn2ccccc2=O)[C@]1(C)O | > 100000 | 12 |  |
| CC1(C)Oc2ccc(C#N)cc2[C@@H](On2ccccc2=O)[C@]1(C)O | > 100000 | 21 |  |
| CC1(C)Oc2ccc(C#N)cc2[C@@H](Oc2ccc(=O)[nH]n2)[C@@]1(O)CO | 700 |  | Delta mV (Oryctolagus cuniculus [8]): 32 |
| C[C@]1(O)[C@H](n2ccccc2=O)c2cc(C#N)ccc2OC12CCCCC2 | 20000 | 3 |  |
| CC1(C)Oc2ccc(C#N)cc2C(N2CCCC2=O)C1O (stereo unspecified) [CROMAKALIM] | 700 |  | EC50 (Oryctolagus cuniculus [1]): 263 nM; IC50 (Oryctolagus cuniculus [2]): 420 nM; Delta mV (Oryctolagus cuniculus [8]): 28 |
| Cn1nc(O[C@@H]2c3cc(C#N)ccc3OC(C)(C)[C@@]2(C)O)ccc1=O | 30 |  | Delta mV (Oryctolagus cuniculus [4]): 24 |
| CC1(C)Oc2ccc(C#N)cc2[C@@H](Oc2ccc(=O)[nH]n2)[C@@]1(O)COCc1ccccc1 | > 100000 | 16 |  |
| CCOC[C@]1(O)[C@H](Oc2ccc(=O)[nH]n2)c2cc(C#N)ccc2OC1(C)C | 50000 | 12 |  |
| CC1(C)C=C(n2ccccc2=O)c2cc(C#N)ccc2O1 [BIMAKALIM] | 50 |  | EC50 (Oryctolagus cuniculus [1]): 27 nM; IC50 (Oryctolagus cuniculus [2]): 57 nM; Delta mV (Oryctolagus cuniculus [4]): 23 |
| CC1(C)Oc2ccc(C#N)cc2[C@@H](n2ccccc2=O)[C@]1(C)O | > 100000 | 19 |  |
| CC1(C)Oc2ccc(C#N)cc2[C@@H](Oc2ccccn2)[C@]1(C)O | 6000 | 25 |  |
| C[C@H]1[C@H](n2ccccc2=O)c2cc(C#N)ccc2OC1(C)C | > 100000 |  | Delta mV (Oryctolagus cuniculus [3]): 10 |
